Compounds with a hit are over-represented: about 2.2% of the library has one in this group of screens.
ERAP1 inh – inhibitors of human ERAP1 aminopeptidase; AID 652197; Q9NZ08; actives 0.15% (n = 340,000); recombinant ERAP1, Leu-AMC fluorescence, 60 min; inhibition, % at 10.7 µM;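 active = mean replicate inhibition of at least 30%, or all replicates individually reaching that 30% level; inactive = mean below 30% and not every replicate reaching it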
FN deposition inh – fibronectin deposition inhibition; AH1F fibroblasts, Alexa488-fibronectin deposition fluorescence, overnight; inhibition, % at 12.6 µM; actives 0.086% (n = 350,000); AID 743247;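 active = mean inhibition across replicates of 30% or more, regardless of how many single replicates reach that level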
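Assay system: AH1F fibroblasts / Quantity: 10000 cells per well / Medium: DMEM plus 2% serum, read in PBS / Reagent: labelled fibronectin 24 nM / Dosing: single dose, pinned / Times: 1 h cell attachment, overnight exposure to compound and label / Signal: fluorescence, ex 485 nm, em 525 nm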
FGF22 binding-1 – FGF22 (human) thermal shift binding; actives 1.5% (n = 340,000); activity (Tm shift, normalised), % at 9.99 µM; recombinant FGF22 thermal shift, SYPRO orange fluorescence; percent of sucrose octasulfate shift, DMSO zero;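 active = mean Tm shift, scaled 0 neutral to 100 positive control, at about 1.3% or above, every replicate too, limit read from the data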
Target sequence (Q9HCT0 whole entry, looked up): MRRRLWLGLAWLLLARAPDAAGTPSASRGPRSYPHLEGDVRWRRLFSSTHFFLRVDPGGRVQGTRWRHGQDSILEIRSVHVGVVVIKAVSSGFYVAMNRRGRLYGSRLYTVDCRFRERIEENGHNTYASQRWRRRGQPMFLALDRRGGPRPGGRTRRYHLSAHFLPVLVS
SIRT5 block – inhibitors of human sirtuin-5 desuccinylase. Q9NXA8. Purified SirT5, succinyl-peptide AMC, trypsin-coupled fluorescence. inhibition, % at 15 µM. actives 1.1% (n = 330,000). AID 652115; in the data active = inhibition above about 15%
Target sequence (Q9NXA8 whole entry, looked up): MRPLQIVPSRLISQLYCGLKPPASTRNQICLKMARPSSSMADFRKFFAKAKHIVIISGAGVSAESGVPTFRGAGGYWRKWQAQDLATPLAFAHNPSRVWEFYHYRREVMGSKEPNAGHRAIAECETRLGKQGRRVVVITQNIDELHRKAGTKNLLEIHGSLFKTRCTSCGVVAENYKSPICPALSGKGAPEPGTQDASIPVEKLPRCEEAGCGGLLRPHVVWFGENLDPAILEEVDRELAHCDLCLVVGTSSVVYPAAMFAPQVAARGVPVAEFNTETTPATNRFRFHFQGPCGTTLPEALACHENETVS
PGC1a acetyl inh – lowers PGC1a acetylation signal in U2OS cells; AlphaScreen anti-acetyl-lysine; with virally co-expressed GCN5 acetyltransferase; inhibition, % at 15.6 µM; actives 0.17% (n = 350,000);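 active = every replicate shows inhibition of at least 40%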
FGF22 binding-2 – FGF22 (human) binding in thermal shift; actives 2% (n = 1,000); thermal shift activity, °C (ΔTm) at 38 µM; shares compounds with FGF22 binding-1; recombinant FGF22 thermal shift, SYPRO orange fluorescence;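 active = fitted rise in melting shift crosses a set limit at or below the top valid dose tested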
TSA no protein – compound-only SYPRO artifact for FGF22 binders; shares compounds with FGF22 binding-1; AC50, µM (series often up to 38 µM); AID 743019; compound-only SYPRO orange thermal shift counter-screen, no protein; actives 2% (n = 1,000);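 active = rising signal whose fitted curve reaches the 0.54 level within the top valid dose, showing a melting point, actives reach about 13 µM in these data; inactive = the rest, including activity in the opposite direction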; note: value is where the raw curve crosses a fixed level and not half-maximal
Numbers stand for hits.

O=C(N[C@@H]1CC[C@H](CC(=O)N2CCN(c3ccccc3)CC2)O[C@@H]1CO)c1ccccc1 was read as ERAP1 inh inactive, FGF22 binding-1 1.9, SIRT5 block inactive, PGC1a acetyl inh inactive, FGF22 binding-2 inactive and TSA no protein inactive.
Screening CN(C)C(=O)[C@@H]1[C@@H](CO)[C@@H]2Cn3c(ccc(C4=CCCCC4)c3=O)[C@H]1N2Cc1ccncc1 returned ERAP1 inh inactive, FGF22 binding-1 inactive and SIRT5 block inactive.
O=C(N/N=C/c1c[nH]c2ccc(Br)cc12)C1CC1 was read as ERAP1 inh inactive, FN deposition inh inactive, FGF22 binding-1 2.2, PGC1a acetyl inh inactive, FGF22 binding-2 inactive and TSA no protein inactive.
For N#CCC(=O)Nc1ccc(C(=O)NCCc2c[nH]c3ccccc23)cc1 the results were ERAP1 inh inactive, FN deposition inh inactive, FGF22 binding-1 1.4, SIRT5 block inactive, PGC1a acetyl inh inactive, FGF22 binding-2 inactive and TSA no protein inactive.
Screening Cc1ccccc1C(=O)NCC(=O)OC(C)C(=O)Nc1cccc(S(=O)(=O)N2CCOCC2)c1 (stereo not given) returned ERAP1 inh inactive, FN deposition inh inactive, FGF22 binding-1 1.5, SIRT5 block inactive, PGC1a acetyl inh inactive, FGF22 binding-2 inactive and TSA no protein inactive.
COCC(=O)N1C[C@@H](C)[C@H](OC)CN(C)C(=O)c2ccc(NC(=O)NC(C)C)cc2OC[C@@H]1C was read as ERAP1 inh inactive, FN deposition inh inactive, FGF22 binding-1 2.2, SIRT5 block inactive, PGC1a acetyl inh inactive, FGF22 binding-2 inactive and TSA no protein inactive.
For O=c1[nH]c(CN2CCN(S(=O)(=O)/C=C/c3ccccc3)CC2)nc2cc(Cl)ccc12 the results were FN deposition inh inactive, FGF22 binding-1 inactive, SIRT5 block inactive and PGC1a acetyl inh inactive.
For COc1ccc(S(=O)(=O)N(C)C[C@H]2Oc3ccc(N(C)C)cc3CC(=O)N([C@H](C)CO)C[C@@H]2C)cc1 the results were ERAP1 inh inactive, FN deposition inh inactive, FGF22 binding-1 inactive, SIRT5 block inactive and PGC1a acetyl inh inactive.
`C[C@@H]1CN([C@H](C)CO)C(=O)c2cc(NC(=O)NC3CCCCC3)ccc2O[C@@H]1CN(C)Cc1ccccc1` gave ERAP1 inh inactive, FGF22 binding-1 inactive, SIRT5 block inactive and PGC1a acetyl inh inactive.
C[C@@H]1CN([C@@H](C)CO)C(=O)c2cc(NC(=O)Nc3ccc4c(c3)OCO4)ccc2O[C@H]1CN(C)C(=O)NC1CCCCC1 was read as ERAP1 inh inactive, FGF22 binding-1 inactive, SIRT5 block inactive and PGC1a acetyl inh inactive.
Screening O=C(NN=Cc1ccc(O)cc1)c1ccccc1NS(=O)(=O)c1cccs1 returned ERAP1 inh inactive, FN deposition inh inactive, FGF22 binding-1 1.8, SIRT5 block inactive, PGC1a acetyl inh inactive, FGF22 binding-2 inactive and TSA no protein inactive.
O=C(CCn1c(=O)oc2ccccc21)Nc1cccc(Cl)c1 was read as ERAP1 inh inactive, FN deposition inh inactive, FGF22 binding-1 inactive and SIRT5 block inactive.
For CC1CC(CC(=O)NC(=S)Nc2ccccc2Cl)C(=O)O1 (stereo not given) the results were ERAP1 inh inactive, FGF22 binding-1 1.6, SIRT5 block inactive, PGC1a acetyl inh inactive, FGF22 binding-2 inactive and TSA no protein inactive.
`CCc1cccc(NS(=O)(=O)c2ccc3c(c2)NC(=O)CC(=O)N3)c1` gave ERAP1 inh inactive, FN deposition inh inactive, FGF22 binding-1 1.7, SIRT5 block inactive, PGC1a acetyl inh inactive, FGF22 binding-2 inactive and TSA no protein inactive.
Screening COc1ccc(S(=O)(=O)N(C)C[C@@H]2Oc3ccc(NC(=O)Cc4cn(C)c5ccccc45)cc3CC(=O)N([C@H](C)CO)C[C@H]2C)cc1 returned ERAP1 inh inactive, FGF22 binding-1 inactive, SIRT5 block inactive and PGC1a acetyl inh inactive.
Screening CO[C@H]1CN(C)C(=O)c2cc(NC(=O)C3CCCC3)ccc2OC[C@H](C)N(C)C[C@H]1C returned ERAP1 inh inactive, FN deposition inh inactive, FGF22 binding-1 inactive and SIRT5 block inactive.
`CCCNC(=O)N1[C@@H]2CN(C(=O)c3ccccc3)c3ccccc3[C@@H]2[C@@H]1CO` gave FGF22 binding-1 1.8, PGC1a acetyl inh inactive, FGF22 binding-2 inactive and TSA no protein inactive.
CCNC(=O)C1(C)CCN(Cc2ccc(OC(F)(F)F)cc2)C1 (stereo not given) was read as ERAP1 inh inactive, FN deposition inh inactive, FGF22 binding-1 1.4, SIRT5 block inactive, PGC1a acetyl inh inactive, FGF22 binding-2 inactive and TSA no protein inactive.
Screening COc1ccc(Cc2nnc(-c3ccccc3)o2)cc1 returned FN deposition inh inactive, FGF22 binding-1 17, SIRT5 block inactive, PGC1a acetyl inh inactive, FGF22 binding-2 inactive and TSA no protein inactive.
For O=C(O)C(O)Cc1c[nH]c2ccccc12 (stereo not given) the results were ERAP1 inh inactive, FGF22 binding-1 inactive, SIRT5 block inactive and PGC1a acetyl inh inactive.
`CCOc1ccc(C(=O)CCC(=O)Nc2ccc(C)cn2)cc1` gave ERAP1 inh inactive, FN deposition inh inactive, FGF22 binding-1 14, SIRT5 block inactive, FGF22 binding-2 inactive and TSA no protein inactive.
COc1ccc(Cl)cc1NC(=O)CSc1nnc(Cc2ccc(C)cc2)c(=O)[nH]1 was read as ERAP1 inh inactive, FN deposition inh inactive, FGF22 binding-1 inactive and SIRT5 block inactive.
NC(=O)C(=O)N/N=C/c1c[nH]c2ccc(Br)cc12 was read as ERAP1 inh inactive, FN deposition inh inactive, FGF22 binding-1 inactive and SIRT5 block inactive.
CN(C)C(=O)C[C@H]1CC[C@@H]2[C@@H](COc3ccc(NC(=O)c4ccc(F)c(F)c4)cc3C(=O)N2C)O1 was read as ERAP1 inh inactive, FN deposition inh inactive, FGF22 binding-1 inactive, SIRT5 block inactive and PGC1a acetyl inh inactive.
O=C(C[C@H]1CC[C@@H]2[C@H](COC[C@@H](O)CN2C(=O)Nc2ccccc2)O1)NCCc1ccncc1 was read as ERAP1 inh inactive, FN deposition inh inactive, FGF22 binding-1 inactive, SIRT5 block inactive and PGC1a acetyl inh inactive.
For O=S(=O)(c1ccccc1)N1CCN(C2CCN(Cc3ccccc3)CC2)CC1 the results were PGC1a acetyl inh inactive.
`Cc1ccccc1-c1ccccc1[C@@H]1[C@@H](C#N)N(C(=O)c2ccccc2)[C@H]1CO` gave ERAP1 inh inactive, FN deposition inh inactive, FGF22 binding-1 1.3, SIRT5 block inactive, PGC1a acetyl inh inactive, FGF22 binding-2 inactive and TSA no protein inactive.
For O=C1C=CCCN1S(=O)(=O)/C=C/c1ccccc1 the results were ERAP1 inh inactive, FGF22 binding-1 17, SIRT5 block inactive, PGC1a acetyl inh 59, FGF22 binding-2 inactive and TSA no protein inactive.

Bioassay records: PubChem BioAssay, Broad Institute
